High-throughput results as filed in PubChem BioAssay.
Diaph inh CS: diaphorase inhibitors and chemical oxidizers, primary screen, counter-screen for diaphorase-coupled primary assays, biochemical, uHTS, resorufin fluorescence; diaphorase resazurin-to-resorufin fluorescence, NADH, 16 min; bacterial (C. kluyveri) enzyme, not human; inhibition, % at 20 µM; 190,000 tested, 0.69% active; AID 1217, 2008;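 active means primary screen inhibition at 20 µM above a set limit, cut at about 50% in these data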;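 further: plate controls were DMSO with full reaction for no effect and wells lacking NADH for full effect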
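Assay system: diaphorase enzyme from Clostridium kluyveri. Quantity: enzyme working solution with 0.14 U/mL diaphorase. Schedule: reaction incubation of 16 min at room temperature. Technique: resorufin fluorescence, excitation 544 nm, emission 590 nm. Controls: No-NADH positive control and DMSO neutral control.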
TbHK1 inh: Trypanosoma brucei hexokinase 1 inhibitors, primary screen, biochemical, G6PDH-coupled NADH absorbance, MLSCN library; inhibition, % at 10 µM; 220,000 tested, 0.11% active; hexokinase 1 [Trypanosoma brucei]; recombinant TbHK1, G6PDH-coupled NADH A340;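 active means inhibition of 50% or more in the single-dose primary screen; inactive means inhibition below 50%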
HKDC1 inhibitor: HKDC1 hexokinase inhibitors, primary screen, biochemical, fluorescence, uHTS; Q2TB90; recombinant HKDC1, G6PDH/diaphorase resazurin coupled fluorescence; inhibition, % at 20 µM; 340,000 tested, 0.16% active; AID 493160, 2011;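 active means inhibition above about 35% when tested at 20 µM, limit read from the data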;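 further: plate controls were DMSO wells with enzyme for no effect and DMSO wells lacking enzyme for full effect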
Target sequence (Q2TB90 whole entry, looked up): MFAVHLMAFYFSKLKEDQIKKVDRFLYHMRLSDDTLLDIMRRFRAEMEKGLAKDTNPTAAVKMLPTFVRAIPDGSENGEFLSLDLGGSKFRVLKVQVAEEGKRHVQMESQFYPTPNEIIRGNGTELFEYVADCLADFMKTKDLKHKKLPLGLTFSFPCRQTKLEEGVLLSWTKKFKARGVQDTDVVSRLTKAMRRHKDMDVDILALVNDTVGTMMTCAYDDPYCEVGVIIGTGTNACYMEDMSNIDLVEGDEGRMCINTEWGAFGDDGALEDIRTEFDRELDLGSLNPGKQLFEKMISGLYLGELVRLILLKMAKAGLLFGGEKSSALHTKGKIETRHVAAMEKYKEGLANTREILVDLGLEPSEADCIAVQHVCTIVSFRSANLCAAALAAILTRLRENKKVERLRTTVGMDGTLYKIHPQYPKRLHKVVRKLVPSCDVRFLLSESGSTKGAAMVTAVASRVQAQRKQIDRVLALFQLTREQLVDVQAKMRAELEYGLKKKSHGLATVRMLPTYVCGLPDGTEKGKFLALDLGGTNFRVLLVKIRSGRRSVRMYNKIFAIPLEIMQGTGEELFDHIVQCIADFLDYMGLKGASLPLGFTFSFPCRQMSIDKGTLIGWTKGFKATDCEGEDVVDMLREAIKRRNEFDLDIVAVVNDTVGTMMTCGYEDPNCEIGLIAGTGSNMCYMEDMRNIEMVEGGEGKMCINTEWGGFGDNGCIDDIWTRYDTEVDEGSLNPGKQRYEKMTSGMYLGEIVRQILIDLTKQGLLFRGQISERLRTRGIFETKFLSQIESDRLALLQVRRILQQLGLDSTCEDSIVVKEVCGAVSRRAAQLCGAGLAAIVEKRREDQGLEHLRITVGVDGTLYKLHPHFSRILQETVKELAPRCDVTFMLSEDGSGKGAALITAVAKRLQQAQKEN
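Test system: recombinant HKDC1 (HK5) hexokinase enzyme, produced in-house / Doses: 20 µM test compound, 1% DMSO / Timing: 90 min, room temperature / Detection: G6PDH/diaphorase-coupled fluorescence, 1 mM NADP, 100 µM resazurin, 525/613 nm / Control set: DMSO wells with and without enzyme mix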
G6PDH counter: L. mesenteroides G6PDH inhibitors, counter-screen for G6PDH-coupled screening assays, biochemical, Leuconostoc mesenteroides enzyme. inhibition, % at 5 µM. 200,000 tested, 0.12% active. Purified L. mesenteroides G6PDH, diaphorase/resazurin coupled fluorescence, 45 min. AID 1020, 2008; in the data active means inhibition above about 50%
PfGluPho inh: PfG6PD enzyme inhibitors, primary screen, biochemical, fluorescence intensity, uHTS; glucose-6-phosphate dehydrogenase-6-phosphogluconolactonase (Plasmodium falciparum 3D7); PfGluPho enzyme, NADPH resazurin-diaphorase fluorescence; inhibition, % at 20 µM; 350,000 tested, 0.78% active;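 active means inhibition reaching at least a set limit at 20 µM in the primary screen, cut at about 59% in these data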;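 further: 0% = DMSO wells with substrate and 100% = DMSO wells lacking glucose-6-phosphate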
Numbers without * were called inactive. The list is not random: actives were taken first. Their share in the collection is about 1.2%.

Screening Oc1cccc(/C=N/NC(=S)NCCN2CCOCC2)c1O returned Diaph inh CS 66*, TbHK1 inh -16, HKDC1 inhibitor 4, G6PDH counter 60* and PfGluPho inh -14.
For O=C1Nc2ccc(Br)cc2C1Cc1ccccc1F (stereo not drawn) the results were HKDC1 inhibitor 6 and PfGluPho inh 89*.
Screening Cc1ccc(-c2nnc3ccc(SCC(=O)N4CCCc5ccccc54)nn23)cc1 returned Diaph inh CS 50*, TbHK1 inh -2, HKDC1 inhibitor 1, G6PDH counter -7 and PfGluPho inh -7.
`CCN(CC)C(=O)c1ccccc1NS(C)(=O)=O` gave Diaph inh CS 74*, TbHK1 inh -4, HKDC1 inhibitor -6, G6PDH counter -4 and PfGluPho inh 3.
For CNc1ccc(C(=O)OCC(=O)NC(=O)NC2CCCC2)cc1[N+](=O)[O-] the results were HKDC1 inhibitor 1 and PfGluPho inh -1.
`Oc1ccc(N=Cc2ccc(O)c(O)c2)cc1` gave Diaph inh CS 61*, TbHK1 inh -18, HKDC1 inhibitor 25, G6PDH counter 58* and PfGluPho inh 67*.
Screening CC(C)=CCc1c(O)ccc2c1OC(c1ccc(O)c(O)c1)CC2=O (stereo not drawn) returned Diaph inh CS 62*, TbHK1 inh -21, HKDC1 inhibitor 4, G6PDH counter 28 and PfGluPho inh -1.
CCc1ccc2c(c1)c(N=NC1=NC(=O)CS1)c(O)n2CC was read as Diaph inh CS 79*, TbHK1 inh -12, HKDC1 inhibitor 14, G6PDH counter 7 and PfGluPho inh -44.
Screening [O-]/[N+](=C\c1ccccc1)c1ccccc1 returned HKDC1 inhibitor 1 and PfGluPho inh 41.
`COc1ccc(CCNC(=O)c2ccc3c(=O)n(Cc4ccco4)c(=S)[nH]c3c2)cc1OC` gave Diaph inh CS 51*, TbHK1 inh -15, HKDC1 inhibitor -2, G6PDH counter 1 and PfGluPho inh 9.
Screening COc1ccc(S(=O)(=O)CCc2nnc(NC(=O)c3ccc(F)cc3)s2)cc1 returned HKDC1 inhibitor -3 and PfGluPho inh 2.
Screening O=C(CSc1n[nH]c(-c2ccncc2)n1)Nc1ccc(Br)cc1 returned HKDC1 inhibitor 25 and PfGluPho inh -46.
`CCc1ccccc1NC(=O)CN1C(=O)c2ccccc2S1(=O)=O` gave HKDC1 inhibitor 4 and PfGluPho inh -18.
For COc1cc(C2Nc3ccc4ncccc4c3C3=C2C(=O)CC(C)(C)C3)cc(OC)c1O (stereo not drawn) the results were Diaph inh CS 41, TbHK1 inh -29, HKDC1 inhibitor 4, G6PDH counter 45 and PfGluPho inh 35.
CCCCN1C(=O)C(NC(C)=O)c2cc(Br)ccc21 (stereo not drawn) was read as Diaph inh CS 8, TbHK1 inh -3, HKDC1 inhibitor -3, G6PDH counter 2 and PfGluPho inh 0.
For CCC(C)n1c(C)nc2c(c1=O)c1nc3ccccc3nc1n2CCC1=CCCCC1 (stereo not drawn) the results were Diaph inh CS 64*, TbHK1 inh 0, HKDC1 inhibitor -8, G6PDH counter -1 and PfGluPho inh -26.
Screening O=C(c1cc(COc2ccc(F)cc2Cl)on1)N1CCC(c2ccncc2)CC1 returned Diaph inh CS 68*, TbHK1 inh 4, HKDC1 inhibitor -6, G6PDH counter 10 and PfGluPho inh 0.
For O=c1[nH][nH]c2cc([N+](=O)[O-])ccc12 the results were HKDC1 inhibitor -4 and PfGluPho inh 1.
`Cc1occc1C(=O)N/N=C/c1cnn(C)c1C` gave Diaph inh CS 60*, TbHK1 inh 1, HKDC1 inhibitor 1, G6PDH counter -1 and PfGluPho inh 5.
For NC(=O)C1CCN(C(=O)C(=O)c2cn(CC(=O)N3CCCCCC3)c3ccccc23)CC1 the results were HKDC1 inhibitor -3 and PfGluPho inh 5.
Screening CCCCn1c2nc3ccccc3nc2c2c(=O)n(C(C)CC)cnc21 (stereo not drawn) returned Diaph inh CS 26, TbHK1 inh -16, HKDC1 inhibitor 6, G6PDH counter 5 and PfGluPho inh -20.
COc1ccc(-c2csc(NC(=S)NC(=O)c3cccs3)n2)cc1Br was read as TbHK1 inh -12, HKDC1 inhibitor -3 and PfGluPho inh -5.
Screening Cc1ccc(CNC(=O)c2cc3c(=O)n4ccccc4nc3n(Cc3ccco3)c2=N)cc1 returned Diaph inh CS 90*, HKDC1 inhibitor 9, G6PDH counter 6 and PfGluPho inh 30.
O=C(COCc1cc(-c2ccc3c(c2)OCO3)on1)N1CCN(c2cccc(C(F)(F)F)c2)CC1 was read as HKDC1 inhibitor -6 and PfGluPho inh 4.
For CCN(CC)CCn1c(O)c(N=O)c2ccccc21 the results were Diaph inh CS -5, TbHK1 inh -12, HKDC1 inhibitor -10, G6PDH counter 6 and PfGluPho inh -2.
`COc1ccc(N(C)C(=O)Nc2ccc3nsnc3c2)cc1` gave Diaph inh CS 62*, TbHK1 inh -4, HKDC1 inhibitor 3, G6PDH counter 22 and PfGluPho inh -7.
COc1ccc(-c2cn(CCO)nc2-c2ccc(OC)cc2)cc1 was read as HKDC1 inhibitor -6 and PfGluPho inh -4.
For Cc1ccc(S(=O)(=O)N(C)C)cc1NC(=S)Nc1cccc2ccccc12 the results were HKDC1 inhibitor 16 and PfGluPho inh 61*.
CCN(CC)c1ccc(NC2=C(Cl)C(=O)c3ccccc3C2=O)cc1 was read as Diaph inh CS 49, TbHK1 inh -3, HKDC1 inhibitor -22, G6PDH counter 48 and PfGluPho inh 40.
`COc1ccc(C(=O)N2CCOC2CNC(=O)C(=O)NCc2ccccc2)cc1` (stereo not drawn) gave PfGluPho inh -5.
`CCOC(=O)c1cccc(NC(=O)c2cc(C)nn2-c2ccccc2)c1` gave HKDC1 inhibitor 0 and PfGluPho inh -24.
`COC(=O)c1c(NC(=O)CSc2nnc(-c3ccco3)n2Cc2ccccc2)sc(C)c1C` gave Diaph inh CS 57*, TbHK1 inh -8, HKDC1 inhibitor 26, G6PDH counter 0 and PfGluPho inh 16.
For c1ccc2[nH]c3cc4ncnc4cc3nc2c1 the results were Diaph inh CS 55*, TbHK1 inh -19, HKDC1 inhibitor 14, G6PDH counter 31 and PfGluPho inh -33.
